Source: PMC3581696 (The Journal of General Physiology, 2013)
Positions count from the first letter of the chain named. Several values for one entry are separate records, joined by “and”; a condition that tells them apart may be missing. Identical values can stand only once.

Key:
[1] = target: T1, mEAG1 Δ2–173 channels (Mus musculus, UniProt Q60603); experiment: Inside-out patch-clamp of amino-terminal deletion mutant channels; assay type: cell-based
T1 sequence (Q60603 with tags, fused parts or gaps): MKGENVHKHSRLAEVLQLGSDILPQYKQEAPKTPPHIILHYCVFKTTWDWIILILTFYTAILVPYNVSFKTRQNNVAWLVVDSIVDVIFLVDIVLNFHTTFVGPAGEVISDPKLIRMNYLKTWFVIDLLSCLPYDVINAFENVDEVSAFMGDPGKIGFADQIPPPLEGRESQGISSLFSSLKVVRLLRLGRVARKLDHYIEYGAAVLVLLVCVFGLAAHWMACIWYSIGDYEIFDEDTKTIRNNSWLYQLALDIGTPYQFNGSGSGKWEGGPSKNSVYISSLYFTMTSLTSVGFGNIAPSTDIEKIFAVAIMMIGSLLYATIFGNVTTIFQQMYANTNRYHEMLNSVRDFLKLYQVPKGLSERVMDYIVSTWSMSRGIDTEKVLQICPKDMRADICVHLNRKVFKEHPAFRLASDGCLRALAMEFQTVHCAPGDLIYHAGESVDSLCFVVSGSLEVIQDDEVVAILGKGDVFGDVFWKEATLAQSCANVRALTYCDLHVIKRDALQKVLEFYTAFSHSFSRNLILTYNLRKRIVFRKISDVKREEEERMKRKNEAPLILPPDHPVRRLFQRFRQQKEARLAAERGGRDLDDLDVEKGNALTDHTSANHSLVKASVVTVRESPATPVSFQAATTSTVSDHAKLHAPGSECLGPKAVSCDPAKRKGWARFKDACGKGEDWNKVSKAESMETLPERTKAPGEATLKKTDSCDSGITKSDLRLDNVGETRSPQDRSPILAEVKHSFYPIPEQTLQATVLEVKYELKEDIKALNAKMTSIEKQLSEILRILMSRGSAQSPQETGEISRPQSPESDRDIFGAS
Method in brief: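 Δ2–173 mEAG1 was expressed in Xenopus oocytes and recorded in inside-out patches in symmetric 130 mM KCl/HEPES/EDTA, pH 7.2, held at −100 mV. Steps of 3 s from −100 to +100 mV (20-mV increments) returned to −100 mV for 1 s, with 0 or 30 µM flavonoid. Conductance–voltage data were fit with a product of two Boltzmann functions, with inactivation parameters and activation slope held fixed. The −100 mV tail after a step to −40 mV was fit with a single exponential.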

[2] = target: T2, Y699A mutant CNBHD from mEAG1 (Mus musculus, UniProt Q60603, Y699A); experiment: Fisetin fluorescence anisotropy binding assay, Y699A CNBHD; conditions: Kd (apparent affinity), 5 µM fisetin, fit with Eq. 7
T2 sequence (Q60603 552-724 Y699A): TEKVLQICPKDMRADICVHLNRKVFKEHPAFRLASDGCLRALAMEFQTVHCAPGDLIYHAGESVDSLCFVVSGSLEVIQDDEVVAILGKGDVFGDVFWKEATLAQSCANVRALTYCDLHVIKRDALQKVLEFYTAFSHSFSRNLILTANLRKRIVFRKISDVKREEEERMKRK

[3] = Solubility limit in recording / aqueous solutions; assay type: physicochemical; conditions: recording solutions, aqueous buffer
[4] = target: T3, wild-type CNBHD from mEAG1 (Mus musculus, UniProt Q60603); experiment: Fisetin fluorescence anisotropy binding assay, wild-type CNBHD; conditions: Kd (apparent affinity), 5 µM fisetin, fit with Eq. 7
T3 sequence (Q60603 552-724): T2 sequence (Q60603 552-724 Y699A) with A148Y

[5] = target: T4, mEAG1 Y699A channels (Mus musculus, UniProt Q60603, Y699A); experiment: Inside-out patch-clamp of intrinsic ligand mutant channels; assay type: cell-based
T4 sequence (Q60603 1-989 Y699A): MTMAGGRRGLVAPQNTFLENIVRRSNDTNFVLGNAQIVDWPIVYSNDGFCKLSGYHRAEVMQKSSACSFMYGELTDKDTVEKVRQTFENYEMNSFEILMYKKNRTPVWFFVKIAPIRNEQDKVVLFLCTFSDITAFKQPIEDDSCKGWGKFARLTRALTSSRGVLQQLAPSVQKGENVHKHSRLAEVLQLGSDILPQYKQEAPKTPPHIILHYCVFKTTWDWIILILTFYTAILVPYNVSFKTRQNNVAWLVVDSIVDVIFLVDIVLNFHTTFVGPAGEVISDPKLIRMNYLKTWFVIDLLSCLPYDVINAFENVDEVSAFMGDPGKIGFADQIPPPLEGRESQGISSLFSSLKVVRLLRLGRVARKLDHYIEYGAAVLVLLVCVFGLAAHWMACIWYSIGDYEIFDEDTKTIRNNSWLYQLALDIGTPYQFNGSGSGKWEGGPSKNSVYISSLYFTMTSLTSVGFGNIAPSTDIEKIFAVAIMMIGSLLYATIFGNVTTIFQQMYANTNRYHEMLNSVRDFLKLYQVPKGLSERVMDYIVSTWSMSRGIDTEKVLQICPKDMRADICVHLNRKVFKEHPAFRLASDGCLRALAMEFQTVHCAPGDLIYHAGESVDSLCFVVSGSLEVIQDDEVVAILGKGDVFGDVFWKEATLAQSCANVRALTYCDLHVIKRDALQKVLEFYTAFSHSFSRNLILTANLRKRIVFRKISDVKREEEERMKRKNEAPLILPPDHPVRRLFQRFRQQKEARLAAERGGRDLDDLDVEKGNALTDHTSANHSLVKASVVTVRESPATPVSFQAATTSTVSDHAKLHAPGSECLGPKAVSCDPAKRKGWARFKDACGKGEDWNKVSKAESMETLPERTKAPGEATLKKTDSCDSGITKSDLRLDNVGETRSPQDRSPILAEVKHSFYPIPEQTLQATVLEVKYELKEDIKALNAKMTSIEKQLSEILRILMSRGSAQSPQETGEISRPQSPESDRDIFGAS
Method in brief: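 mEAG1 mutant cRNA was injected into defolliculated Xenopus oocytes, and the vitelline membrane was removed. Inside-out patches were bathed in symmetric 130 mM KCl, 10 mM HEPES, 0.2 mM EDTA, pH 7.2, holding at −100 mV. Steps of 0.1 s from −140 to +50 mV (10-mV increments) were followed by −120 mV tails, without or with 30 µM flavonoid. Peak tails were normalized and Boltzmann-fitted. Deactivation time constant came from single-exponential fits of the −120 mV tail after +50 mV; two-tailed t test.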

increase of peak conductance after a step to −40 mV ([1]; 30 µM fisetin, average): 1.7 fold
time constant of deactivation ([1]; with 30 µM fisetin, after a step to −40 mV, 117 ± 1 ms without, n = 3): 375 ± 36 ms
time constant of deactivation (tail currents of Fig. 5 C) ([1]; with 30 µM fisetin, tail at −100 mV after step to −40 mV, 116 ms without): 239 ms
Kd [2]: 30 µM and ≥ 30 µM
solubility [3]: ≤ 150 µM
Kd [4]: 111 µM and ≥ 111 µM
potentiation of mEAG1 Y699A channels ([5]; 30 µM fisetin): did not potentiate
time constant of deactivation ([5]; with 30 µM fisetin, at −120 mV, 5.0 ± 0.4 ms without, n = 10, P = 0.06): 6.4 ± 0.6 ms
V1/2 of the conductance–voltage relationship ([5]; with 30 µM fisetin, −54.9 ± 3.5 mV without, n = 10, P = 0.65): −57.2 ± 3.6 mV
SMILES: O=c1c(O)c(-c2ccc(O)c(O)c2)oc2cc(O)ccc12 [Fisetin, 2-(3,4-dihydroxyphenyl)-3,7-dihydroxychromen-4-one]
